From ChEMBL document CHEMBL1143933, “Synthesis, dopaminergic profile, and molecular dynamics calculations of N-aralkyl substituted 2-aminoindans” (Bioorg Med Chem, 2008)
Activity calls are given as the source filed them. The calls are words filed in the database; no cut-off is given here.

Legend:
Type in all cases: functional, organism-based
Rattus norvegicus [1] = experiment: Induction of stereotyped behavior in icv dosed Sprague-Dawley rat
In short: (§1)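 Cannula placed in the right lateral ventricle under pentobarbital (40 mg/kg, ip) at 0.40 mm bregma, 1.1 mm lateral, 2.2 mm ventral. After 3 days, compound (0.6 or 6.0 µg/5 µl, or 50 µg/5 µl) or 0.9% NaCl infused at 0.5 µl/min. Starting 5 min later, behavior observed for 45 min in Plexiglas chambers. Gnawing recorded by computer at 4.5 min intervals. Four rats per measurement; ANOVA with Duncan's test.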

Rattus norvegicus [2] = experiment: Natriuretic effect in icv dosed Sprague-Dawley rat assessed as increase in sodium excretion after 6 hrs
In short: (§2)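 Adult male Sprague-Dawley rats (220–280 g) fitted with a cannula in the left lateral cerebroventricle under pentobarbital (40 mg/kg, ip), then allowed at least 3 days of recovery. Single ICV injection of 50 µg/10 µl, or vehicle NaCl 0.9%. Oral water load of 20 ml/kg, then individual metabolic cages. Urine collected at 3 and 6 h, with the bladder emptied at 6 h. Sodium measured by flame photometry. N = 6–8 per group; two-way ANOVA with Newman–Keuls.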

Rattus norvegicus [3] = experiment: Diuretic effect in icv dosed Sprague-Dawley rat assessed as increase in urine volume after 6 hrs; in short: as §2
Rattus norvegicus [4] = experiment: Reduction of apomorphine-induced stereotyped behavior in Sprague-Dawley rat at 6 ug/ul, icv
In short: (§3)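 Rats cannulated in the right lateral ventricle. ICV infusion of 0.6 or 6.0 µg/5 µl, or 0.9% NaCl, at 0.5 µl/min. Apomorphine HCl (1 mg/kg) given 1 min before observation began. Stereotyped gnawing recorded by computer at 4.5 min intervals for 45 min. Four rats per measurement; means ± SEM; ANOVA with Duncan's multiple range test.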

Rattus norvegicus [5] = experiment: Induction of stereotyped behavior in Sprague-Dawley rat at 0.6 ug/ul, icv; in short: as §1
Rattus norvegicus [6] = experiment: Inhibition of dopamine-induced natriuresis in icv dosed Sprague-Dawley rat
In short: (§4)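 Male Sprague-Dawley rats (220–280 g) with a left lateral ventricle cannula. ICV pretreatment of 50 µg/5 µl, or vehicle 5 µl, given 15 min before ICV dopamine (100 µg/5 µl) or saline, then oral water 20 ml/kg. Urine volume and sodium (flame photometry) measured over 3 h and 6 h collections. N = 6–8; two-way ANOVA with Newman–Keuls.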

Rattus norvegicus [7] = experiment: Natriuretic effect in icv dosed Sprague-Dawley rat assessed as increase in sodium excretion after 3 hrs; in short: as §2
Rattus norvegicus [8] = experiment: Induction of stereotyped behavior in Sprague-Dawley rat at 6 ug/ul, icv; in short: as §1
Rattus norvegicus [9] = experiment: Reduction of apomorphine-induced stereotyped behavior in Sprague-Dawley rat at 0.6 ug/ul, icv; in short: as §3
Rattus norvegicus [10] = experiment: Inhibition of dopamine-induced diuresis in icv dosed Sprague-Dawley rat; in short: as §4

Compound | Activity (Rattus norvegicus [1]) | Activity (Rattus norvegicus [2]) | Activity (Rattus norvegicus [3]) | Activity (Rattus norvegicus [4]) | Activity (Rattus norvegicus [5]) | Activity (Rattus norvegicus [6]) | Activity (Rattus norvegicus [7]) | Activity (Rattus norvegicus [8]) | Activity (Rattus norvegicus [9]) | Activity (Rattus norvegicus [10])
CCC(C)NC1Cc2ccc(O)c(O)c2C1 (configuration not stated) | Active | Active | Active | – | – | – | – | – | – | –
CC(Cc1ccc(O)c(O)c1)NC1Cc2ccc(O)c(O)c2C1 (configuration not stated) | – | inactive | inactive | Active | inactive | Active | inactive | inactive | Active | Active
